Experimental data collected from several papers.
Protocols differ between the studies behind these lines.
pH: 7.4

SMILES | method | medium | time | logD
CNS(=O)(=O)c1ccc(Nc2ncc(C(F)(F)F)c(N3CCC[C@](C)(O)C3)n2)c(C)c1 | shake flask | aqueous buffer | 1 h | 3.4
C=C1C[C@@]23CC[C@H]4[C@@](C)(CCC[C@@]4(C)C(=O)O[C@@H]4O[C@H](CO)[C@@H](O)[C@H](O)[C@H]4O)[C@@H]2CC[C@]1(O[C@@H]1O[C@H](CO)[C@@H](O)[C@H](O)[C@H]1O)C3 | shake flask | aqueous buffer |  | -1.45
Cc1ccc(Nc2ncnc3ccc(-c4cccc(N5CCOCC5)c4)cc23)cc1 | shake flask | aqueous buffer |  | > 4.1
N#Cc1ccc(-c2csc(CNC(=O)[C@H]3CCCN(C(=O)CCN)C3)n2)cc1 | shake flask | aqueous buffer |  | -0.69
C[C@H](O)c1cnc(NS(=O)(=O)c2ccc(Cl)c(Cl)c2)nc1 | shake flask | aqueous buffer |  | 0.5
NCCOCC(=O)N1CCC[C@H](C(=O)NCc2nc(-c3ccc(C(F)(F)F)cc3)cs2)C1 | shake flask | aqueous buffer |  | 0.47
CNS(=O)(=O)c1ccc(Nc2ncc(C(F)(F)F)c([C@H]3CC[C@@](C)(O)CC3)n2)c(C)c1 | shake flask | aqueous buffer | 1 h | 4
O=[N+]([O-])c1ccc(Nc2ncnc3ccc(-c4cccc(N5CCOCC5)c4)cc23)cc1C(F)(F)F | shake flask | aqueous buffer |  | > 3.4
C[C@H](O)c1ccc(NS(=O)(=O)c2ccc(OCC3CCC3)c(Cl)c2)c2nn(C)cc12 | shake flask | aqueous buffer |  | 3.8
C=CC(=O)N1CC2(CCN(c3nc4c(c(-c5cc(O)cc6ccccc56)c3Cl)COC(C)(C)C4)C2)C1 |  |  |  | 4.9
N#Cc1ccc(-c2csc(CNC(=O)[C@H]3CCCN(C(=O)COCCF)C3)n2)cc1 | shake flask | aqueous buffer |  | 1.6
C=C1C[C@@]23CC[C@H]4[C@@](C)(CCC[C@@]4(C)C(=O)O[C@@H]4O[C@H](CO)[C@@H](O)[C@H](O)[C@H]4O)[C@@H]2CC[C@]1(O[C@@H]1O[C@H](CO)[C@@H](O)[C@H](O)[C@H]1O[C@@H]1O[C@H](CO)[C@@H](O)[C@H](O)[C@H]1O)C3 | shake flask | aqueous buffer |  | -1.51
C[C@H]1CN(c2cccc(-c3ccc4ncnc(Nc5ncco5)c4c3)c2)CCO1 | shake flask | aqueous buffer |  | > 4.3
O=C(O)c1ccc(NS(=O)(=O)c2ccc(Cl)c(Cl)c2)c2ncccc12 | shake flask | aqueous buffer |  | 0.9
Cc1ccc(Nc2cnnc3ccc(-c4ccc(N5CCN(C)CC5)cc4)cc23)cn1 | shake flask | aqueous buffer |  | 3.5
Cn1cc2c(C(=O)O)ccc(NS(=O)(=O)c3ccc(Cl)c(Cl)c3)c2n1 | shake flask | aqueous buffer |  | 0.5
CCOCC(=O)N1CCC[C@H](C(=O)NCc2nc(-c3ccc(C)nc3)cs2)C1 | shake flask | aqueous buffer |  | 1.4
CN1CCC(Nc2ncnc3ccc(-c4cccc(N5CCOCC5)c4)cc23)CC1 | shake flask | aqueous buffer |  | 2.5
N=C(CC(O)c1cc2c(F)cc(F)cc2c2cc(C(F)(F)F)ccc12)Nc1ccc(F)c(F)c1 (centres unmarked) |  |  |  | 4.96
Cc1nc(Nc2ncnc3ccc(-c4cccc(N5CCOCC5)c4)cc23)oc1C | shake flask | aqueous buffer |  | 4.3
C=CC(=O)N1CC2(CCN(c3nc4c(c(-c5c(C)ccc6[nH]ncc56)c3C#N)C[C@H]3C[C@@H]4C3(C)C)C2)C1 |  |  |  | 4.4
CC(C)NCCOCC(=O)N1CCC[C@H](C(=O)NCc2nc(-c3ccc(C(F)(F)F)cc3)cs2)C1 | shake flask | aqueous buffer |  | 1.5
CNS(=O)(=O)c1ccc(Nc2ncc(C(F)(F)F)c(N3CCC(C)(O)CC3)n2)c(C)c1 | shake flask | aqueous buffer | 1 h | 3.8
Clc1cccc(Nc2ncnc3ccc(-c4cccc(N5CCOCC5)c4)cc23)c1 | shake flask | aqueous buffer |  | 5.3
CC(C)(N)COCC(=O)N1CCC[C@H](C(=O)NCc2nc(-c3ccc(C(F)(F)F)cc3)cs2)C1 | shake flask | aqueous buffer |  | 1.4
c1cc(-c2ccc3ncnc(Nc4ncco4)c3c2)nc(N2C[C@H]3C[C@@H]2CO3)n1 | shake flask | aqueous buffer |  | 3.1
C=CC(=O)N1CC2(CCN(c3nc4c(c(-c5cc(O)cc6ccccc56)c3C#N)COC(C)(C)C4)C2)C1 |  |  |  | 4.3
C[C@@H]1COCCN1c1cccc(-c2ccc3ncnc(Nc4ncco4)c3c2)c1 | shake flask | aqueous buffer |  | 4.2
Cc1ccc(Nc2cnnc3ccc(-c4ccc(N5CCCN(C)CC5)cc4)cc23)cn1 | shake flask | aqueous buffer |  | 3.3
